The source of these data is PubChem BioAssay AID504323 (Broad Institute, 2011).

The structures appear in SMILES notation. “And” between values parts separate entries of the source, which are not always exact repeats. Equal entries are not always repeated. The source made the active and inactive calls.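 Rule for the calls: active = compounds lowering the viability signal whose fitted AC50 is no more than ten times their top tested dose; inconclusive = flat fit with a 30 to 70% drop, or poor fit; inactive = the rest.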

A short description of assay [1]: U2OS reporter cell viability with added zinc – zinc-supplemented medium, dry powder, cytotoxicity control for HIF pathway activator project, dose response (AID 504323). Particulars: U2OS HRE-luciferase cells, viability toxicity, luminescence; at 38 µM (top of the series). In a few lines: (§1)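 Assay system: U2OS 3×HRE-luciferase reporter cells. Amount: 6,000 cells per well. Buffer or medium: 50 µM zinc sulfate final. Dosing: Eight-point compound series with threefold dilution steps. Schedule: 24 h attachment, then 24 h compound exposure at 37 °C. Technique: CellTiter-Glo luminescence for cell viability.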

Assay [2] concerns U2OS HRE-luciferase cells, viability toxicity, luminescence. The description is as above. An outline of the steps: as §1

As to `O=C(Nc1cnc2ccccc2c1)c1cc(-c2ccccc2)on1`, the activity change, negative = toxicity in assay [1] is 5.21% (inactive).

In the case of `O=C(NCCN1CCOCC1)c1cc(-c2ccccc2)on1`, in assay [1], the activity change, negative = toxicity was 10.8% (inactive).

For the molecule `c1ccc(CCNc2nc(-c3ccccn3)nnc2-c2ccccc2)cc1`, in assay [1], the activity change, negative = toxicity was -7.93% (inactive).

In the case of `OCC1CCN(Cc2ccc(O)c3ncccc23)CC1`, in assay [1], the activity change, negative = toxicity was -18.1% (inactive).

Consider `c1ccc(CNc2nc(-c3ccccn3)nnc2-c2ccccc2)cc1`, for which the activity change, negative = toxicity in assay [1] is 11.5% (inactive).

Turning to `Cc1ccccc1CNc1nc(-c2ccccn2)nnc1-c1ccccc1`, the activity change, negative = toxicity in assay [1] is -8.68% (inactive).

In the case of `Cn1c(-c2ccccc2)cnc1NC(=O)c1cc(-c2ccccc2)on1`, the activity change, negative = toxicity in assay [1] was -1.6% (inactive).

`O=C(c1cc(-c2ccccc2)on1)N1CCC(N2CCCC2)CC1`: the activity change, negative = toxicity in assay [1] was 4.1% (inactive).

Regarding `Oc1ccc(CNC2CCc3ccccc32)c2cccnc12` (centres undefined), the activity change, negative = toxicity in assay [1] was -6.14% (inactive).

In the case of `O=C(NCCN1CCCCC1)c1cc(-c2ccccc2)on1`, the activity change, negative = toxicity in assay [1] is 14.1% (inactive).

For the molecule `c1ccc(-c2nnc(-c3ccccn3)nc2NCC2CCOCC2)cc1`, the activity change, negative = toxicity in assay [1] was 14.9% (inactive).

As for `Cc1cccc(Nc2nc(-c3ccccn3)nnc2-c2ccccc2)n1`, the activity change, negative = toxicity in assay [1] was -13.3% (inactive).

As to `CC(Nc1nc(-c2ccccn2)nnc1-c1ccccc1)c1ccccc1` (centres undefined), the activity change, negative = toxicity in assay [1] is -0.542% (inactive).

Regarding `O=C(c1cc(-c2ccccc2)on1)N1CCc2cccnc21`, the activity change, negative = toxicity in assay [1] is -4.78% (inactive).

Take `Cc1cccc(CNC(=O)c2cc(-c3ccccc3)on2)c1`: in assay [1], the activity change, negative = toxicity is -2.43% (inactive).

As for `Cc1ccc(Nc2nc(-c3ccccn3)nnc2-c2ccccc2)cn1`, the activity change, negative = toxicity in assay [1] was 3.19% (inactive).

For `c1ccc(-c2nnc(-c3ccccn3)nc2NCCN2CCOCC2)cc1`, in assay [1], the activity change, negative = toxicity is 3.62% (inactive).

With `O=C(NCCCN1CCOCC1)c1cc(-c2ccccc2)on1`, the activity change, negative = toxicity in assay [1] was 15.2% (inactive).

Regarding `O=C(Nc1nc(-c2ccccc2)cs1)c1cc(-c2ccccc2)on1`, in assay [1], the activity change, negative = toxicity is 7.74% (inactive).

In the case of `C=CCNc1nc(-c2ccccn2)nnc1-c1ccccc1`, the activity change, negative = toxicity in assay [1] was 29% (inactive).

In the case of `CC1CN(Cc2ccc(O)c3ncccc23)CC(C)O1` (centres undefined), the activity change, negative = toxicity in assay [1] was -3.44% (inactive).

For `Cc1ccc(CNc2nc(-c3ccccn3)nnc2-c2ccccc2)cc1`, in assay [1], the activity change, negative = toxicity is 4.61% (inactive).

With `c1ccc(-c2nnc(-c3ccccn3)nc2NCc2cccnc2)cc1`, in assay [1], the activity change, negative = toxicity is 30.2% (inactive).

For the molecule `COc1ccccc1N1CCN(Cc2ccc(O)c3ncccc23)CC1`, the activity change, negative = toxicity in assay [1] was -14.5% (inactive).

With `O=C(NCCCn1ccnc1)c1cc(-c2ccccc2)on1`, the activity change, negative = toxicity in assay [1] was -5.48% (inactive).

On to `c1ccc(-c2nnc(-c3ccccn3)nc2NCC2CC2)cc1`, for which the activity change, negative = toxicity in assay [1] is 20.9% (inactive).

As for `O=C(NCC1CC1)c1cc(-c2ccccc2)on1`, in assay [1], the activity change, negative = toxicity is 22.5% (inactive).

In the case of `CN(C)c1nc(-c2ccccn2)nnc1-c1ccccc1`, in assay [1], the activity change, negative = toxicity was 33.4% (inactive).

As for `Cn1c(NC(=O)c2cc(-c3ccccc3)on2)nc2ccccc21`, in assay [1], the activity change, negative = toxicity was 16% (inactive).

Turning to `O=C(c1cc(-c2ccccc2)on1)N1CCC(CO)CC1`, in assay [1], the activity change, negative = toxicity was 9.31% (inactive).

Turning to `O=C(NCCCO)c1cc(-c2ccccc2)on1`, in assay [1], the activity change, negative = toxicity was 3.54% (inactive).

Regarding `CN1CCN(C(=O)c2cc(-c3ccccc3)on2)CC1`, the activity change, negative = toxicity in assay [1] is 2.31% (inactive).

As to `Cc1ccc(NC(=O)c2cc(-c3ccccc3)on2)cn1`, the activity change, negative = toxicity in assay [1] was -11.1% (inactive).

`O=C(NCCCCO)c1cc(-c2ccccc2)on1`: the activity change, negative = toxicity in assay [1] is 6.82% (inactive).

For the molecule `COc1cccc(CNc2nc(-c3ccccn3)nnc2-c2ccccc2)c1`, in assay [1], the activity change, negative = toxicity is -8.43% (inactive).

Consider `O=C(Nc1cn2ccccc2n1)c1cc(-c2ccccc2)on1`, for which the activity change, negative = toxicity in assay [1] was 10.3% (inactive).

Take `c1ccc(-c2cccc(CNc3nc(-c4ccccn4)nnc3-c3ccccc3)c2)cc1`: in assay [1], the activity change, negative = toxicity was 21.1% (inactive).

With `c1ccc(-c2nnc(-c3ccccn3)nc2N2CCC(C3CCCCC3)C2)cc1` (centres undefined), the activity change, negative = toxicity in assay [1] was 25.2% (inactive).

With `CC(C)(C)CCNC(=O)c1cc(-c2ccccc2)on1`, in assay [1], the activity change, negative = toxicity was -8.3% (inactive).

On to `O=C(Nc1ncc(-c2ccccc2)o1)c1cc(-c2ccccc2)on1`, for which the activity change, negative = toxicity in assay [1] is -2.78% (inactive).

On to `O=C(Nc1nc2ccccc2s1)c1cc(-c2ccccc2)on1`, for which, in assay [1], the activity change, negative = toxicity is 18.7% (inactive).

Take `Oc1ccc(CN2CCc3ccccc3C2)c2cccnc12`: the activity change, negative = toxicity in assay [1] is -93.5% (inactive) and -0.278% (inactive).

In the case of `COc1ccc(CNc2nc(-c3ccccn3)nnc2-c2ccccc2)cc1`, the activity change, negative = toxicity in assay [1] was 1.65% (inactive).

As for `O=C(NC1Cc2ccccc2C1)c1cc(-c2ccccc2)on1`, in assay [1], the activity change, negative = toxicity was -8.56% (inactive).

On to `O=C(Nc1ccc2ccccc2n1)c1cc(-c2ccccc2)on1`, for which the activity change, negative = toxicity in assay [1] is 16.8% (inactive).

In the case of `Cc1cccc(NC(=O)c2cc(-c3ccccc3)on2)n1`, the activity change, negative = toxicity in assay [1] is 2.1% (inactive).

For `OCCCNc1nc(-c2ccccn2)nnc1-c1ccccc1`, the activity change, negative = toxicity in assay [1] is 17.6% (inactive).

Take `c1ccc(-c2nnc(-c3ccccn3)nc2NCCc2ccccn2)cc1`: the activity change, negative = toxicity in assay [1] was 12.3% (inactive).

On to `c1ccc(-c2cnc(Nc3nc(-c4ccccn4)nnc3-c3ccccc3)s2)cc1`, for which the activity change, negative = toxicity in assay [1] was 10.3% (inactive).

`c1ccc(-c2ccc(CNc3nc(-c4ccccn4)nnc3-c3ccccc3)cc2)cc1`: the activity change, negative = toxicity in assay [1] is 7.11% (inactive).

With `O=C(Nc1ncc2ccccc2n1)c1cc(-c2ccccc2)on1`, the activity change, negative = toxicity in assay [1] is -15.3% (inactive).

On to `CC(C)(C)CCNc1nc(-c2ccccn2)nnc1-c1ccccc1`, for which the activity change, negative = toxicity in assay [1] is -16.3% (inactive).

As to `Cc1ccc(CNC(=O)c2cc(-c3ccccc3)on2)cc1`, the activity change, negative = toxicity in assay [1] was -12.8% (inactive).

Regarding `Cc1cccc(CNc2nc(-c3ccccn3)nnc2-c2ccccc2)c1`, the activity change, negative = toxicity in assay [1] was -2.48% (inactive).

For `O=C(c1cc(-c2ccccc2)on1)N1CCC(N2CCOCC2)CC1`, the activity change, negative = toxicity in assay [1] was 2.52% (inactive).

In the case of `c1ccc(-c2nnc(-c3ccccn3)nc2NCCCN2CCOCC2)cc1`, the activity change, negative = toxicity in assay [1] is 23.8% (inactive).

Consider `O=C(c1cc(-c2ccccc2)on1)N1CCN(c2ccncc2)CC1`, for which, in assay [1], the activity change, negative = toxicity was -1.95% (inactive).

With `CCCCNC(=O)c1cc(-c2ccccc2)on1`, the activity change, negative = toxicity in assay [1] is 15.6% (inactive).

`O=C(NC1CCc2ccccc2C1)c1cc(-c2ccccc2)on1` (centres undefined): in assay [2], the AC50 (as a rule, the concentration at which the activity in the assay is half-maximal) is > 38 µM (inactive).

For the molecule `c1ccc(-c2nnc(-c3ccccn3)nc2N2CCN(c3ccncc3)CC2)cc1`, the activity change, negative = toxicity in assay [1] was 16.2% (inactive).

In the case of `CN(C)CCNC(=O)c1cc(-c2ccccc2)on1`, the activity change, negative = toxicity in assay [1] is 7.75% (inactive).

`C[C@H](Nc1nc(-c2ccccn2)nnc1-c1ccccc1)C1CCCCC1`: in assay [1], the activity change, negative = toxicity was -13.5% (inactive).

For the molecule `O=C(Nc1nnc(-c2ccccc2)s1)c1cc(-c2ccccc2)on1`, the activity change, negative = toxicity in assay [1] is 16.2% (inactive).

Take `OCC1CCN(c2nc(-c3ccccn3)nnc2-c2ccccc2)CC1`: the activity change, negative = toxicity in assay [1] was 10.9% (inactive).

With `Oc1ccc(CN2CCC(Cc3ccccc3)CC2)c2cccnc12`, in assay [1], the activity change, negative = toxicity was -1.98% (inactive).

Regarding `Cn1c(-c2ccccc2)cnc1Nc1nc(-c2ccccn2)nnc1-c1ccccc1`, in assay [2], the AC50 was > 38 µM (inactive).

As for `Cc1ccccc1CNC(=O)c1cc(-c2ccccc2)on1`, the activity change, negative = toxicity in assay [1] is 6.54% (inactive).

As to `c1ccc(-c2csc(Nc3nc(-c4ccccn4)nnc3-c3ccccc3)n2)cc1`, the activity change, negative = toxicity in assay [1] is -2.4% (inactive).

With `Clc1cccc(CNc2nc(-c3ccccn3)nnc2-c2ccccc2)c1`, in assay [1], the activity change, negative = toxicity was -1.81% (inactive).

For `c1ccc(-c2nnc(-c3ccccn3)nc2Nc2nc3ccccc3s2)cc1`, the AC50 in assay [2] is 8.1 µM.

`c1ccc(-c2nnc(Nc3nc(-c4ccccn4)nnc3-c3ccccc3)s2)cc1`: the AC50 in assay [2] is > 38 µM (inactive).

Regarding `O=C(NCC1CCCCC1)c1cc(-c2ccccc2)on1`, the activity change, negative = toxicity in assay [1] is -11% (inactive).

In the case of `c1ccc(-c2nnc(-c3ccccn3)nc2NCc2ccccn2)cc1`, the activity change, negative = toxicity in assay [1] is -3.76% (inactive).

Turning to `c1ccc(-c2nnc(-c3ccccn3)nc2N2CCC(c3ccccc3)C2)cc1` (centres undefined), the activity change, negative = toxicity in assay [1] was -12.2% (inactive).

Consider `c1ccc(-c2nnc(-c3ccccn3)nc2Nc2cnc3ccccc3n2)cc1`, for which, in assay [2], the AC50 was 10.1 µM.

Take `CN1CCN(c2nc(-c3ccccn3)nnc2-c2ccccc2)CC1`: the activity change, negative = toxicity in assay [1] was -11.4% (inactive).

For the molecule `O=C(NCc1ccccc1)c1cc(-c2ccccc2)on1`, the activity change, negative = toxicity in assay [1] was 4.7% (inactive).

As to `c1ccc(-c2nnc(-c3ccccn3)nc2N2CCC(N3CCOCC3)CC2)cc1`, the activity change, negative = toxicity in assay [1] was 21.5% (inactive).

Consider `CC(C)(C)OC(=O)N1CCN(Cc2ccc(O)c3ncccc23)CC1`, for which, in assay [1], the activity change, negative = toxicity is 6.73% (inactive).
